Assay results gathered from unrelated publications.
Each line is one published result; the experiments were not run side by side.
Organism: Staphylococcus aureus
Observed: microbial growth

Structure (SMILES)	method	strain	time	setting	MIC
Cc1ccc(C)n1-c1ccc(-c2nnc(S)s2)cc1	broth dilution	ATCC11632	18 h	–	1 mg/L
Cc1ccccc1NCc1ccc(Oc2ccccn2)cc1	–	–	–	–	1.6 mg/L
Cc1ccc2nc(-c3c(F)cccc3Cl)[nH]c2c1	broth dilution	ATCC29213 MSSA	–	–	64 mg/L
CCS(=O)(=O)c1cccc(-c2cc(C(=O)NC3CCN(C)CC3)c(C)c3[nH]c4ncc(C)cc4c23)c1	–	NCTC8325	–	–	> 30 µM
C/C=C(\C)c1cc(O)c(C)c(OC(=O)c2c(C)cc(O)c(Cl)c2O)c1	broth dilution	16339	–	–	16 mg/L
CN1CCN(CCOc2cc(OC3CCOCC3)c3c(Nc4c(Cl)ccc5c4OCO5)ncnc3c2)CC1	–	NCTC8325	–	–	> 30 µM
C[C@@H](O)[C@H]1C(=O)N2C(C(=O)O)=C(SCCN=CN)C[C@H]12	broth dilution	KCTC1621	16 h	–	8 µM
O=C(O)CN1C(=O)/C(=C/c2ccc(-c3ccc(N(c4ccccc4)c4ccccc4)cc3)c3ccccc23)NC1=S	broth dilution	ATCC25923	–	–	> 1000 mg/L
CCCCCCC#Cc1cncc(-c2nnc(SCc3ccc(Cl)c(F)c3)n2C)c1	–	MRSA	–	drug-resistant strain	≥ 20 mg/L
O=C(O)CN1C(=O)/C(=C/c2ccc(-c3ccc(N(c4ccccc4)c4ccccc4)cc3)cc2)NC1=S	broth dilution	ATCC43300	–	–	1.95 mg/L
CC(C)(O/N=C(\C(=O)N[C@@H]1C(=O)N2C(C(=O)[O-])=C(C[n+]3ccccc3)CS[C@H]12)c1csc(N)n1)C(=O)O	–	MRSA	18 h	–	> 128 mg/L
CO[C@H]1[C@H](O[C@H]([C@H]2O[C@@H](n3ccc(=O)[nH]c3=O)[C@H](O)[C@@H]2O)[C@H](NCCCNC(=O)[C@@H](NC(=O)[C@@H](NC(=O)N[C@H](C(=O)O)C(C)C)[C@@H]2CCNC(=N)N2)[C@@H](O)C(C)C)C(=O)O)O[C@H](CN)[C@H]1O	–	NEWMAN	–	–	> 32 mg/L
O=C1NC(=S)N/C1=C\c1c2ccccc2c(-c2ccc(N(c3ccccc3)c3ccccc3)cc2)c2ccccc12	broth dilution	ATCC25923	–	–	> 1000 mg/L
Cn1c(Nc2ccc(C(F)(F)F)cc2)nc2cc(Oc3ccnc(-c4ncc(C(F)(F)F)[nH]4)c3)ccc21	–	NCTC8325	–	–	30 µM
CC(C)Oc1c(NC(=O)c2ccc(NC(=O)[C@H](CC(N)=O)NC(=O)c3ccc(NC(=O)c4ccc(C#N)c(F)c4)cc3)cc2)ccc(C(=O)Nc2ccc(C(=O)O)cc2)c1O	–	ATCC29213	–	–	2 mg/L
C/C=C(\C)c1cc(OC(=O)c2c(O)c(C)c(O)c(Cl)c2/C(C)=C/C)c(C)c(O)c1C(=O)O	broth dilution	16339	–	–	64 mg/L
O=C1NC(=S)S/C1=C\c1ccc(-c2ccc(N(c3ccccc3)c3ccccc3)cc2)cc1	broth dilution	ATCC6538	–	–	500 mg/L
Cc1cc2c([nH]c3ccccc32)c2c1C(=O)C=CC2=O	–	ATCC29213	–	–	64 mg/L
CCOc1ccc(-c2nc3cc(-c4nc5cc(N6CCN(C)CC6)ccc5[nH]4)ccc3[nH]2)cc1	broth dilution	33591	24 h	–	2 to 4 mg/L
C/C(=C\c1ccc(C#N)cc1)C(=O)Nc1ccc(C(=O)N[C@@H](CC(N)=O)C(=O)Nc2ccc(C(=O)Nc3ccc(C(=O)Nc4ccc(C(=O)O)cc4)c(O)c3OCC(C)C)cc2)cc1	–	ATCC29213	–	–	0.06 mg/L

Structure (SMILES)	method	strain	time	setting	MIC
Cc1ccc2nc(-c3ccc(Cl)c(Cl)c3)[nH]c2c1	broth dilution	ATCC29213 MSSA	–	–	16 mg/L
CO[C@@H](C(N)=O)[C@H](NC(=O)c1ccc(NC(=O)c2ccc(C#N)cc2)cc1)C(=O)Nc1ccc(C(=O)Nc2ccc(C(=O)Nc3ccc(C(=O)O)cc3)c(O)c2OC(C)C)cc1	–	ATCC29213	–	–	< 0.03 mg/L
C#CCCC1(CC(=O)NC(C)C)N=N1	–	NCTC8325	–	–	> 100 µM
Cc1ccc2nc(-c3ccc(Cl)cc3Cl)[nH]c2c1	broth dilution	ATCC29213 MSSA	–	–	64 mg/L
CC1=NN(CNc2ccccc2)C(=O)C1=NNn1c(-c2ccccc2)nc2ccccc2c1=O	broth dilution	–	24 h	–	221 µM
COc1cccc(OC)c1C(=O)N[C@@H]1C(=O)N2[C@@H]1SC(C)(C)[C@@H]2C(=O)O	broth dilution	25923	–	–	3.13 µM
CSc1nc(O)n2nccc2n1	–	–	–	–	> 128 mg/L
CCc1cnn2c(NCc3ccc[n+]([O-])c3)cc(N3CCCC[C@H]3CCO)nc12	–	NCTC8325	–	–	> 30 µM
CCOc1ccc(-c2nc3ccccc3[nH]2)cc1	broth dilution	ATCC29213 MSSA	–	–	256 mg/L
O=C(Cc1cc(O)c(O)c(O)c1)NCCCCCCCC[P+](c1ccccc1)(c1ccccc1)c1ccccc1.[Br-]	broth dilution	ATCC43300 MRSA	18 h	–	> 32 mg/L
CCn1cc(C(=O)O)c(=O)c2cc(F)c(N3CCNCC3)cc21	–	MRSA	–	–	250 mg/L
COc1cc(OC)c2cc(C(=O)NCc3ccc(C)cc3)cc(O)c2c1	broth dilution	ATCC29213 MSSA	–	–	32 mg/L
CC(C)Oc1c(NC(=O)c2ccc(NC(=O)[C@H](CC(N)=O)NC(=O)c3ccc(C#Cc4ccc(C#N)cc4)cc3)cc2)ccc(C(=O)Nc2ccc(C(=O)O)cc2)c1O	–	ATCC29213	–	–	≤ 0.03 mg/L
CCOC(=O)/C(C#N)=C(\O)c1ccc(NC(=O)c2cccs2)cc1	–	–	–	–	> 128 mg/L
C/C=C(\C)c1cc(O)c(C)c(OC(=O)c2c(C)c(Cl)c(O)c(Cl)c2O)c1	broth dilution	ATCC29213	–	–	4 mg/L
O=C(Nc1ccc2c(c1)OC(F)(F)O2)Nc1ccc(Cl)c(C(F)(F)F)c1	–	NCTC8325	–	–	0.3 µM
Cc1ccc2nc(-c3ccco3)n(Cc3ccccc3)c2c1	broth dilution	ATCC29213 MSSA	–	–	128 mg/L
CN[C@H](CC(C)C)C(=O)N[C@H]1C(=O)N[C@@H](CC(N)=O)C(=O)N[C@H]2C(=O)N[C@H]3C(=O)N[C@H](C(=O)N[C@H](C(=O)O)c4cc(O)cc(O)c4-c4cc3ccc4O)[C@H](O)c3ccc(c(Cl)c3)Oc3cc2cc(c3O[C@@H]2O[C@H](CO)[C@@H](O)[C@H](O)[C@H]2O[C@H]2C[C@](C)(N)[C@H](O)[C@H](C)O2)Oc2ccc(cc2Cl)[C@H]1O	broth dilution	ATCCBAA44	–	–	1 mg/L
O=C1NC(=S)N/C1=C\c1ccc(-c2ccc(N(c3ccccc3)c3ccccc3)cc2)c2ccccc12	broth dilution	ATCC43300	–	–	> 1000 mg/L
COc1cccc(OC)c1C(=O)N[C@@H]1C(=O)N2[C@@H]1SC(C)(C)[C@@H]2C(=O)O	broth dilution	ATCCBAA44	–	–	1020 mg/L

Structure (SMILES)	method	strain	time	setting	MIC
O=C(O)CN1C(=O)/C(=C/c2ccc(-c3ccc(N(c4ccccc4)c4ccccc4)cc3)c3ccccc23)SC1=S	broth dilution	ATCC25923	–	–	1000 mg/L
Cc1ccc2nc(-c3ccc(N(C)C)cc3)[nH]c2c1	broth dilution	ATCC29213 MSSA	–	–	64 mg/L
C/C(=C\c1ccc(O)cc1)C(=O)Nc1ccc(C(=O)N[C@@H](CC(N)=O)C(=O)Nc2ccc(C(=O)Nc3ccc(C(=O)Nc4ccc(C(=O)O)cc4)c(O)c3OC(C)C)cc2)cc1	–	ATCC29213	–	–	0.25 mg/L
Clc1ccc(Cn2c(-c3ccc(Cl)cc3)nc3ccccc32)cc1	broth dilution	ATCC29213 MSSA	–	–	8 mg/L
CN(C)c1ccc(-c2nc3ncc(Cl)c(N4CCN(CC(=O)Nc5nccs5)CC4)c3[nH]2)cc1	–	NCTC8325	–	–	> 30 µM
CN[C@H](CC(C)C)C(=O)N[C@H]1C(=O)N[C@@H](CC(N)=O)C(=O)N[C@H]2C(=O)N[C@H]3C(=O)N[C@H](C(=O)N[C@H](C(=O)O)c4cc(O)cc(O)c4-c4cc3ccc4O)[C@H](O)c3ccc(c(Cl)c3)Oc3cc2cc(c3O[C@@H]2O[C@H](CO)[C@@H](O)[C@H](O)[C@H]2O[C@H]2C[C@](C)(N)[C@H](O)[C@H](C)O2)Oc2ccc(cc2Cl)[C@H]1O	broth dilution	MRSA	–	–	0.5 mg/L
COc1c(C)c(OS(=O)(=O)c2ccc3ccccc3c2)c(C)c(OS(=O)(=O)c2ccc3ccccc3c2)c1C(=O)/C=C/c1ccccc1	broth dilution	ATCC25923	–	–	5000 mg/L
Cc1nc(O)n2ncc(Cl)c2n1	–	–	–	–	> 128 mg/L
CNc1cccc2cc(C(=O)NCc3ccc(C(=O)O)cc3)c(=O)[nH]c12	–	ATCC29213	–	–	> 64 mg/L
CC(C)Oc1c(NC(=O)c2ccc(NC(=O)[C@H](CC(N)=O)NC(=O)c3ccc(NC(=O)c4ccc(C#N)cc4)cc3)cc2)ccc(C(=O)Nc2ccc(C(=O)O)cc2)c1O	–	ATCC29213	–	–	0.25 mg/L
CCC1(C)CC(OC(=O)CSc2nnc(N)[nH]2)C2(C)C(C)CCC3(CCC(=O)C32)C(C)C1O (stereo not shown)	–	–	–	–	0.5 mg/L
CC(=O)NC[C@H]1CN(c2ccc(N3CCOCC3)c(F)c2)C(=O)O1	broth dilution	MRSA NRS123 USA400	–	drug-resistant strain	2 mg/L
COc1c(C)c(OC(=O)c2ccc(C)cc2)c(C)c(O)c1C(=O)/C=C/c1ccccc1	broth dilution	ATCC25923	–	–	5000 mg/L
Cc1ccc(C)n1-c1ccc(C(=O)NNC=O)cc1	broth dilution	ATCC11632	18 h	–	16 mg/L
C/C=C(\C)c1cc(OC(=O)c2c(C)c(Cl)c(O)c(Cl)c2O)c(C)c(O)c1C(=O)O	broth dilution	745524	–	–	64 mg/L
CCOc1ccc(-c2nc3ccccc3n2Cc2ccccc2)cc1	broth dilution	ATCC29213 MSSA	–	–	64 mg/L
O=C(Nc1ccc(Cl)c(C(F)(F)F)c1)Nc1cccc2c1OC(F)(F)O2	–	NCTC8325	–	–	0.5 µM
CC[C@H]1OC(=O)[C@H](C)[C@@H](O[C@H]2C[C@@](C)(OC)[C@@H](O)[C@H](C)O2)[C@H](C)[C@@H](O[C@@H]2O[C@H](C)C[C@H](N(C)C)[C@H]2O)[C@](C)(O)C[C@@H](C)C(=O)[C@H](C)[C@@H](O)[C@]1(C)O	–	129	–	clinical isolate	> 100 µM
